We go through 22 compounds from paper PMC8273112 (ACS Infectious Diseases, 2021).

For data set [1], the system named is P. falciparum strain Tm90–C2B. The data set can be described thus: SYBR Green growth inhibition assay, P. falciparum Tm90-C2B. The data set is classed as cell-based, Plasmodium falciparum. The conditions noted are these: Plasmodium falciparum, TM90, 72 h, read-out: IC50 Tm90–C2B. The method in brief:
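Human erythrocytes (≤28 days old), 2% hematocrit, asynchronous culture at 0.2% initial parasitemia, in RPMI-1640 with HEPES, hypoxanthine, glucose, glutamine and Albumax II. 2-fold serial dilution starting at 20 μM, quadruplicate. Incubated 72 h at 37 °C under 5% O2/5% CO2/90% N2. SYBR Green I dye-detergent added for at least 1 h in the dark; fluorescence read at 497/520 nm, normalized to untreated wells, plotted against log concentration.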

Data set [2] deals with Plasmodium falciparum strain D6. The data set can be described thus: SYBR Green growth inhibition assay, P. falciparum D6. To be noted: Plasmodium falciparum, D6, 72 h, read-out: IC50 D6. Format: cell-based.
The test system of data set [3] is Plasmodium yoelii. Nature of the data set: Modified 4-day Peters test, murine malaria. The data set is classed as in vivo, Plasmodium yoelii in mice.
Data set [4] concerns Plasmodium falciparum strain Dd2. Nature of the data set: SYBR Green growth inhibition assay, P. falciparum Dd2. The conditions noted are these: Plasmodium falciparum. Format: cell-based.
Data set [5] in a line: Murine microsomal stability. The data set is classed as in vitro ADME. To be noted: mouse, pooled murine liver microsomes; for CLint scaled at 1 μM: pH 7.4; for half-life at 1 μM: pH 7.4, murine microsomal stability, t1/2, 1 μM, 0.5 mg/mL protein, 37 °C, 1 h, NADPH. In general terms: Liver microsomes are vesicles of endoplasmic reticulum, rich in cytochrome P450 enzymes.
Data set [6] concerns P. falciparum A6 (SB1-A6). Nature of the data set: SYBR Green growth inhibition assay, P. falciparum A6. The conditions noted are these: Plasmodium falciparum, 72 h, read-out: IC50 A6. The data set is classed as cell-based, Plasmodium falciparum. The method in brief:
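Asynchronous parasites grown in human erythrocytes in RPMI-1640 with HEPES, hypoxanthine and Albumax II under 5% O2/5% CO2/90% N2 at 37 °C. Test compound in 2-fold serial dilution from 20 μM, run in quadruplicate, at 2% hematocrit and 0.2% starting parasitemia for 72 h. SYBR Green I lysis dye added for ≥1 h in the dark. Fluorescence read at 497/520 nm, normalized to untreated wells and plotted against log concentration.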

Where [7] appears, read: oral gavage days 1–4, parasitemia day 5, mice.

Structures can show the parent of a compound that is named as a salt. Where two headings read alike, the source gives them in different places.

The IC50 is the concentration at which inhibition is half-maximal. As a reminder, the CLint scaled is the rate of metabolic loss divided by the concentration. The half-life is how long it takes for the measured level to halve. As for `Cl.N#Cc1cc(/C=N/NC(=N)N/N=C/c2ccc(F)c(C#N)c2)ccc1F` [Compound 1, 2,2′-Bis[(3-cyano-4-fluorophenyl)methylene]carbonimidic Dihydrazide Hydrochloride], the IC50 in data set [1] stood at 16 nM; in data set [2], 4 nM; in data set [4] (DD2, 72 h, read-out: IC50 Dd2), 12 nM; in data set [6] it was 14 nM. Further, in data set [3] (setting [7]), the “P. yoelii ED90” value stood at 0.28 mg/kg/day. Also, the CLint scaled at 1 μM in data set [5] was 29.3 mL/min/kg. Moreover, in data set [5], the half-life at 1 μM was greater than 2.5 h.
On to `N=C(N/N=C/c1ccccc1F)N/N=C/c1ccccc1F` [Compound 2, 2,2′-Bis[(2-fluorophenyl)methylene]carbonimidic Dihydrazide Hydrochloride], for which the IC50 is greater than 5000 nM in data set [1]; 2870 nM in data set [2]; 4590 nM in data set [4] (DD2, 72 h, read-out: IC50 Dd2); 1890 nM in data set [6].
In the case of `N=C(N/N=C/c1cccc(F)c1)N/N=C/c1cccc(F)c1` [Compound 3, 2,2′-Bis[(3-fluorophenyl)methylene]carbonimidic Dihydrazide Hydrochloride], the IC50 in data set [1] was greater than 5000 nM; in data set [2], 767 nM; in data set [4] (DD2, 72 h, read-out: IC50 Dd2) it was greater than 5000 nM; in data set [6], 426 nM.
In the case of `N=C(N/N=C/c1ccc(F)cc1)N/N=C/c1ccc(F)cc1` [Compound 4, 2,2′-Bis[(4-fluorophenyl)methylene]carbonimidic Dihydrazide Hydrochloride], the IC50 in data set [1] came out at 4900 nM; in data set [2] it was 1020 nM; in data set [4] (DD2, 72 h, read-out: IC50 Dd2), 3790 nM; in data set [6], 369 nM.
With `N=C(N/N=C/c1ccccc1Cl)N/N=C/c1ccccc1Cl` [Compound 5, 2,2′-Bis[(2-chlorophenyl)methylene]carbonimidic Dihydrazide Hydrochloride], the IC50 in data set [1] was found to be 1220 nM; in data set [2] it was 334 nM; in data set [4] (DD2, 72 h, read-out: IC50 Dd2), 961 nM; in data set [6], 348 nM.
`N=C(N/N=C/c1cccc(Cl)c1)N/N=C/c1cccc(Cl)c1` [Compound 6, 2,2′-Bis[(3-chlorophenyl)methylene]carbonimidic Dihydrazide Hydrochloride]: the IC50 in data set [1] was 664 nM; in data set [2] it was 202 nM; in data set [4] (DD2, 72 h, read-out: IC50 Dd2), 567 nM; in data set [6], 237 nM.
`N=C(N/N=C/c1ccccc1Br)N/N=C/c1ccccc1Br` [Compound 7, 2,2′-Bis[(2-bromophenyl)methylene]carbonimidic Dihydrazide Hydrochloride]: the IC50 in data set [1] worked out at 974 nM; in data set [2], 280 nM; in data set [4] (DD2, 72 h, read-out: IC50 Dd2), 715 nM; in data set [6], 876 nM.
As for `N=C(N/N=C/c1cccc(Br)c1)N/N=C/c1cccc(Br)c1` [Compound 8, 2,2′-Bis[(3-bromophenyl)methylene]carbonimidic Dihydrazide Hydrochloride], the IC50 in data set [1] was found to be 1840 nM; in data set [2] it was 572 nM; in data set [4] (DD2, 72 h, read-out: IC50 Dd2) it was 1520 nM; in data set [6], 502 nM.
The corresponding values for `N=C(N/N=C/c1ccc(Br)cc1)N/N=C/c1ccc(Br)cc1` [Compound 9, 2,2′-Bis[(4-bromophenyl)methylene]carbonimidic Dihydrazide Hydrochloride] are 899 nM, 277 nM, 876 nM and 269 nM.
With `Cc1ccc(/C=N/NC(=N)N/N=C/c2ccc(C)cc2)cc1` [Compound 10, 2,2′-Bis[(4-methylphenyl)methylene]carbonimidic Dihydrazide Hydrochloride], the IC50 in data set [1] is 2530 nM; in data set [2], 905 nM; in data set [4] (DD2, 72 h, read-out: IC50 Dd2), 2430 nM; in data set [6], greater than 5000 nM.
For `COc1ccc(/C=N/NC(=N)N/N=C/c2ccc(OC)cc2)cc1` [Compound 11, 2,2′-Bis[(4-methoxyphenyl)methylene]carbonimidic Dihydrazide Hydrochloride], the IC50 is greater than 5000 nM in data set [1]; 263 nM in data set [2]; 1600 nM in data set [4] (DD2, 72 h, read-out: IC50 Dd2); 289 nM in data set [6].
The corresponding values for `N=C(N/N=C/c1ccc(C(F)(F)F)cc1)N/N=C/c1ccc(C(F)(F)F)cc1` [Compound 12, 2,2′-Bis[(4-trifluoromethylphenyl)methylene]carbonimidic Dihydrazide Hydrochloride] are 2740 nM, 614 nM, 1540 nM and 567 nM.
As to `N=C(N/N=C/c1ccccc1OC(F)(F)F)N/N=C/c1ccccc1OC(F)(F)F` [Compound 14, 2,2′-Bis[(2-trifluoromethoxyphenyl)methylene]carbonimidic Dihydrazide Hydrochloride], the IC50 in data set [1] was greater than 5000 nM; in data set [2] it was 1080 nM; in data set [4] (DD2, 72 h, read-out: IC50 Dd2), 2330 nM; in data set [6] it was 391 nM.
As to `N=C(N/N=C/c1cccc(OC(F)(F)F)c1)N/N=C/c1cccc(OC(F)(F)F)c1` [Compound 15, 2,2′-Bis[(3-trifluoromethoxyphenyl)methylene]carbonimidic Dihydrazide Hydrochloride], the IC50 in data set [1] stood at 2990 nM; in data set [2] it was 670 nM; in data set [4] (DD2, 72 h, read-out: IC50 Dd2) it was 1570 nM; in data set [6] it was 689 nM.
Consider `Cl.N=C(N/N=C/c1ccc(OC(F)(F)F)cc1)N/N=C/c1ccc(OC(F)(F)F)cc1` [Compound 16, 2,2′-Bis[(4-trifluoromethoxyphenyl)methylene]carbonimidic Dihydrazide Hydrochloride], for which the IC50 in data set [1] amounted to 114 nM; in data set [2], 39 nM; in data set [4] (DD2, 48 h, read-out: IC50 Dd2, 48 h), 410 nM; in data set [4] (DD2, 72 h, read-out: IC50 Dd2), 83 nM; in data set [4] (DD2, 72 h, read-out: IC50 Dd2, 72 h) it was 195 nM; in data set [4] (DD2, 96 h, read-out: IC50 Dd2, 96 h), 192 nM. Further, the IC50 in data set [6] was 52 nM. Moreover, the “P. yoelii ED50” value in data set [3] (setting [7]) turned out to be 1.2 mg/kg/day. The “P. yoelii ED90” value in data set [3] (setting [7]) is reported as 3.7 mg/kg/day. In data set [3] (oral gavage up to 25 mg/kg/day, no parasites at day 30), the “P. yoelii NRD (nonrecrudescence dose, cure dose)” value is reported as 12.5 mg/kg/day. Also, the CLint scaled at 1 μM in data set [5] was determined as 31.7 mL/min/kg. Moreover, in data set [5], the half-life at 1 μM is greater than 2.5 h.
For `N=C(N/N=C/c1ccc(OC(F)F)cc1)N/N=C/c1ccc(OC(F)F)cc1` [Compound 18, 2,2′-Bis[(4-difluoromethoxyphenyl)methylene]carbonimidic Dihydrazide Hydrochloride], the IC50 in data set [1] is 193 nM; in data set [2] it was 71 nM; in data set [4] (DD2, 72 h, read-out: IC50 Dd2) it was 191 nM; in data set [6], 87 nM.
For `N#Cc1ccccc1/C=N/NC(=N)N/N=C/c1ccccc1C#N` [Compound 20, 2,2′-Bis[(2-cyanophenyl)methylene]carbonimidic Dihydrazide Hydrochloride], the IC50 in data set [1] came to 1990 nM; in data set [2], 1020 nM; in data set [4] (DD2, 72 h, read-out: IC50 Dd2) it was 2100 nM; in data set [6] it was 969 nM.
Consider `N=C(N/N=C/c1ccccc1)N/N=C/c1ccccc1` [Compound 24, 2,2′-Bis(phenylmethylene)carbonimidic Dihydrazide Hydrochloride], for which the IC50 in data set [1] was greater than 5000 nM; in data set [2], 705 nM; in data set [4] (DD2, 72 h, read-out: IC50 Dd2) it was 4300 nM; in data set [6] it was 581 nM.
`CN(C)c1ccc(/C=N/NC(=N)N/N=C/c2ccc(N(C)C)cc2)cc1` [Compound 28, 2,2′-Bis[(4-dimethylaminophenyl)methylene]carbonimidic Dihydrazide Hydrochloride]: the IC50 in data set [1] was found to be 213 nM; in data set [2], 118 nM; in data set [4] (DD2, 72 h, read-out: IC50 Dd2) it was 264 nM; in data set [6], 122 nM.
For `N=C(N/N=C/c1ccc(N2CCOCC2)cc1)N/N=C/c1ccc(N2CCOCC2)cc1` [Compound 33, 2,2′-Bis[(4-morpholinophenyl)methylene]carbonimidic Dihydrazide Hydrochloride] the same measures were 295 nM, 131 nM, 329 nM and 116 nM.
Take `N=C(N/N=C/c1ccccc1)N/N=C/c1ccccc1F` [Compound 38, 2-(Phenylmethylene)-2′-[(2-Fluorophenyl)methylene]carbonimidic Dihydrazide Hydrochloride]: the IC50 was greater than 5000 nM in data set [1]; 1030 nM in data set [2]; 2200 nM in data set [4] (DD2, 72 h, read-out: IC50 Dd2); 833 nM in data set [6].
As to `O=C(c1ccc(F)cc1)C1CCN(CCn2c(=O)[nH]c3ccccc3c2=O)CC1` [ketanserin, reference compound], the half-life at 1 μM in data set [5] came out at 0.241 h.
